Experimental data published in ChEMBL document CHEMBL4513216, “Probing the Open Global Health Chemical Diversity Library for Multistage-Active Starting Points for Next-Generation Antimalarials” (ACS Infect Dis, 2020).

assay: Toxicity liver stage against HepG2, at 10uM; assay type: cell-based; design: test concentration 10 uM, cell line HepG2-A16-CD81EGFP; conditions: human, HepG2-A16-CD81EGFP cells; read-out: INHIBITION
How it was run: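 Uninfected HepG2-A16-CD81EGFP cells, 3 × 10^3 per well, 1536-well, plated on prespotted compound at 10 μM final, parasite-free screening media added to match infected plates; puromycin 10 μM positive, DMSO 0.5% negative; run in parallel with 48 h PbLuc assay at 37 °C, 5% CO2; viability by CellTiter-Glo luminescence, normalized to controls.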

Structure (SMILES) | cytotoxicity at 10 µM [%]
O=C(c1cn2ccsc2n1)N1CCN(CC2CC2)[C@@H]2CS(=O)(=O)C[C@@H]21 | -2.82
CN1CCN(Cc2ccccc2Oc2cncc(C(N)=O)n2)CC1 | -4.89
CSc1ccccc1CN1CCn2nc(CNC(=O)N(C)C)cc2C1 | 19.5
CNC(=O)C1CCCN(c2nc(-c3ccco3)nc3c2CCNCC3)C1 (stereo not given) | -7.74
CCCc1cnc(C)nc1NC(C)Cc1cnccn1 (stereo not given) | -7.96
CCC(C(=O)N1CCS(=O)(=O)CC1)n1cccn1 (stereo not given) | 1.28
Cc1ccccc1-n1cc(CNC(=O)CC2C(=O)NCCN2C)cn1 (stereo not given) | 2.4
COc1ccc(C(=O)N2CC[C@@H](N3CCC(O)CC3)[C@H](O)C2)cc1C | -8.1
N[C@@H]1c2ccccc2C2(CCN(C(=O)c3ccc(=O)[nH]c3)CC2)[C@H]1O | 3.27
CN(CC1CCCCO1)c1ncnc2cc(F)ccc12 (stereo not given) | -2.15
O=C(CCN1CCCC(CO)(CC2CC2)C1)NCc1cccc(Cl)c1 (stereo not given) | -1.07
COC(=O)c1ccc(NC(=O)CNCc2ccco2)cc1 | -12
COc1cccn(Cc2nnc(-c3cccc(F)c3)o2)c1=O | 2
COCCC(=O)N1CCCC(CCc2ccc(F)c(F)c2)C1 (stereo not given) | -2.59
FC(F)(F)C1CN(Cc2cccc(-c3ccccn3)c2)CCO1 (stereo not given) | -7.73
C=C(C)COc1ccccc1C(=O)N(C)C(C)c1c(C)n[nH]c1C (stereo not given) | 3.23
Fc1ccc(C(CNc2ccncn2)N2CCCCC2)cc1 (stereo not given) | -1.88
CSCc1nc(CNC(=O)C2CCCN(CC(N)=O)C2)cs1 (stereo not given) | -7.82
COC(=O)c1ccc2ccn(CC3CCNC3)c(=O)c2c1 (stereo not given) | -28
CCCN(C(=O)COC)c1nc2c(s1)CCc1c-2cnn1C | 5.15
CC(C)C(C(=O)N1CCN(c2nccs2)CC1)n1cncn1 (stereo not given) | -4.35
COc1ccccc1CC(=O)N1CCCC(CNS(C)(=O)=O)C1 (stereo not given) | 0.691
Cc1cc(C(=O)NCc2ccnc(N3CCOCC3)c2)c(C)s1 | -0.426
Cc1nc(CN2CCN(C(C)c3nc(C4CC4)no3)CC2)oc1C (stereo not given) | -5.95
Cc1nc(C2CCCN2CCC(=O)N2CCc3ccccc32)no1 (stereo not given) | -1.07
Cn1cc(C2CCCN2C(=O)CCc2cnn(-c3ccccc3)c2)cn1 (stereo not given) | -6.88
CN(C)c1cc2c(nn1)CCN(C(=O)C1CCCc3ccccc31)C2 (stereo not given) | -8.57
Fc1ccc(-c2nc(CN3CCCC3Cn3cncn3)co2)cc1 (stereo not given) | -8.28

Structure (SMILES) | cytotoxicity at 10 µM [%]
CCOCC(O)CN1CCN(C(=O)c2ccc(N(C)C)nn2)CC1 (stereo not given) | -13.1
O=C(NCCN1CCCCCC1)c1n[nH]c(=O)c2ccccc12 | -9.86
CCc1nc(CN(C)C2CCN(CC(F)(F)F)C2)no1 (stereo not given) | -16.8
Cc1ccc(CNC(=O)CN2CCOC(Cn3cncn3)C2)s1 (stereo not given) | -8.45
Cc1nc(C)n(CC2CCCN(CCOc3ccccc3F)C2)n1 (stereo not given) | -18.5
CCn1ncc2c1CCCC2NCc1ccc2c(c1)CCO2 (stereo not given) | -4.47
Cc1cccc(C2(C(=O)NCC3CCN(CC(F)(F)F)C3)CCC2)c1 (stereo not given) | -11.5
CCc1cccc(N2CCC(NC(=O)CCNC(N)=O)CC2)c1 | -12.5
COc1cccc(CCC(=O)N2CCCC(c3nncn3C)C2)c1 (stereo not given) | -20.1
CC(Cn1cccn1)NC(=O)N1CCN(Cc2ccsc2)CC1 (stereo not given) | -11.6
CCc1nc(C)c(C(=O)NCCNc2cnccn2)s1 | -4.64
Cn1cc(CN2CCCN(C(=O)c3ccc4c(c3)COC4)CC2)cn1 | -4.27
Cn1cc(C(=O)CC2CCCN2C(=O)c2n[nH]c3ccccc23)cn1 (stereo not given) | -0.842
CC(c1nc(C2CC2)no1)N1CCN(Cc2ccccc2F)CC1 (stereo not given) | 1.03
O=C(Cc1ccc(F)cc1)N1CCN(CC(O)C2CC2)CC1 (stereo not given) | -15.2
Cn1cncc1CN1CCC2(CC1)COCCN(S(C)(=O)=O)C2 | 4.73
Cc1ccc(C(=O)N2CC3(CCNCC3)c3cc(Cl)ccc32)cn1 | 1.61
O=C(c1ccncc1)N1CC2(CCNCC2)c2cc(Cl)ccc21 | -3.22
Cc1cc2c(=O)n3c(nc2s1)CCN(Cc1cncn1C)CC3 | -14.2
Cn1ncc2c1CCCC2NCc1cccc(F)c1 (stereo not given) | -15.6
O=C(c1ccsc1)N1C[C@H]2CN(Cc3cccnc3)C(=O)[C@H]2C1 | -5.15
Fc1cnc(N2CCCn3cnc(COc4cccnc4)c3C2)nc1 | 1.42
COc1ccc(CN2CC[C@H]3[C@H](CO[C@H]3CNC(=O)N(C)C)C2)cc1 | 6.96
CN(C)C(=O)COCc1cncc2c1CCN(C1CCOCC1)C2 | 9.66
CC(C)n1cnc2c1C(C(=O)N(C)C)N(Cc1ccccc1)CC2 (stereo not given) | -2.56
CN(Cc1cccnc1)[C@@H]1CN(CC2CC2)[C@@H]2CCCO[C@H]12 | -1.48
Nc1cc(C(=O)N2C[C@@H]3CC[C@H]2CN(Cc2cccnc2)C3)ccn1 | 0.624
